Measured values taken from ChEMBL document CHEMBL3797041, “Discovery of potent, reversible MetAP2 inhibitors via fragment based drug discovery and structure based drug design-Part 2” (Bioorg Med Chem Lett, 2016).

Tests used:
Cytochrome P450 1A2 = molecular target: T1, Cytochrome P450 1A2 (Homo sapiens, UniProt P05177); assay: Inhibition of human CYP1A2 expressed in Escherichia coli DH5alpha; assay type: ADME
T1 sequence (P05177 whole entry): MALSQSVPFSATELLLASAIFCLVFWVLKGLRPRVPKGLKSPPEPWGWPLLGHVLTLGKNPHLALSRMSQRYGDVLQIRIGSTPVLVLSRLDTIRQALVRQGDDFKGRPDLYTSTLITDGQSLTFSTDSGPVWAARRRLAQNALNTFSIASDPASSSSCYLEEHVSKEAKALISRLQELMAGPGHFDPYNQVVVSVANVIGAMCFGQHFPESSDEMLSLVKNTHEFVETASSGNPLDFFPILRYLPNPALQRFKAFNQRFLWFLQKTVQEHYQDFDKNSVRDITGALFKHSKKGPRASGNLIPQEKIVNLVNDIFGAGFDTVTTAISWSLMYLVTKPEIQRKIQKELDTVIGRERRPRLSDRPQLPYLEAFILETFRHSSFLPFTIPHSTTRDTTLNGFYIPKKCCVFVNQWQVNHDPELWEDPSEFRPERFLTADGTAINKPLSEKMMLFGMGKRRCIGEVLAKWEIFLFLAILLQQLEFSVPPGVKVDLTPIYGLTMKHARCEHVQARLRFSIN

Mus musculus [1] = assay: Antiobesity in diet-induced obese mouse model assessed as decrease in body weight at 30 mg/kg, po qd for 7 days relative to control; assay type: functional; details: 168 h
Method in brief: (§1)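 DIO mice were dosed by oral gavage once daily for 7 days, with a vehicle-dosed cohort as the comparator. Body weight was read relative to the vehicle group, and food intake and activity levels were monitored in dosed and vehicle cohorts. In some studies, animals were first acclimated to gavage for a few weeks, until their weights stopped changing, before dosing began.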

[2] = AUC in Sprague-Dawley rat at 2.9 mg/kg, po; assay type: ADME, organism-based; details: in vivo
Mus musculus [3] = assay: Toxicity in diet-induced obese mouse model assessed as effect on activity levels at 30 mg/kg, po qd for 7 days; assay type: organism-based; details: in vivo, 168 h; method in brief: as §1
Mus musculus [4] = assay: Toxicity in diet-induced obese mouse model assessed as effect on food intake at 30 mg/kg, po qd for 7 days; assay type: organism-based; details: in vivo, 168 h; method in brief: as §1
Rattus norvegicus = assay: Volume of distribution in Sprague-Dawley rat at 2.9 mg/kg, po; assay type: ADME, organism-based; details: in vivo
[5] = Oral bioavailability in Sprague-Dawley rat at 2.9 mg/kg; assay type: ADME, organism-based; details: in vivo
[6] = Clearance in Sprague-Dawley rat at 2.9 mg/kg, po; assay type: ADME, organism-based; details: in vivo
[7] = Half life in Sprague-Dawley rat at 2.9 mg/kg, po; assay type: ADME, organism-based; details: in vivo

SMILES | IC50 (Cytochrome P450 1A2) | also measured
O=C(NCCO)c1ccc(-n2c3ccc(F)cc3c3[nH]ncc32)cc1 | 7.94 µM | –
Cc1c(-n2c3ccc(F)cc3c3[nH]ncc32)cnc2[nH]cnc12 | > 50.1 µM | –
Cc1nc2c(cc1-n1c3ccc(F)cc3c3[nH]ncc31)ncn2C | 20 µM | –
Cc1cc(C(=O)NCCO)ccc1-n1c2ccc(F)cc2c2[nH]ncc21 | 7.94 µM | –
Nc1ncc(-n2c3ccc(F)cc3c3[nH]ncc32)cc1Cl | 0.158 µM | –
Clc1ccc2c3[nH]ncc3n(-c3cccnc3)c2c1 | 0.0631 µM | –
Fc1ccc2c(c1)c1[nH]ncc1n2-c1cccnc1 | 0.126 µM | –
Fc1cc2c3[nH]ncc3n(-c3cccnc3)c2cc1F | 0.0501 µM | –
Cc1nc2[nH]cnc2cc1-n1c2ccc(F)cc2c2[nH]ncc21 | 3.16 µM | inhibition in vivo at 30 mg/kg (Mus musculus [1]): 4%; AUC [2]: 2240 ng·h/mL; Activity (Mus musculus [3]): Non-toxic; Activity (Mus musculus [4]): Non-toxic; Vd (Rattus norvegicus): 1.597 L/kg; bioavailability [5]: 70%; CL/F [6]: 17.2 mL/min/kg; half-life [7]: 6 h
